Source: PubChem
Rows were chosen to be rich in hits. Some 2.4% of all compounds tested hit in one or more screens of this group.
RORa activator – RORA (human) activation | P35398 | CHO-K1 Gal4-RORA LBD luciferase reporter, luminescence; percent increase over mock-subtracted basal signal | activation, % at 10 µM | hit rate 1.5% among 65,000;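 active means activation above the mean of all tested compounds plus 3 SD, cut at about 49% in these data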;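 further: 0% = DMSO-treated RORA cells and 100% = added signal equal to DMSO minus mock-transfected cells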
MMP13 inh – MMP13 (human) collagenase inhibition; P45452; MMP-13 fTHP FRET cleavage, Mca fluorescence; inhibition, % at 4 µM; hit rate 0.07% among 65,000; AID 570;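 active means inhibition above the mean of compound-free control plate wells plus 3 SD, cut at about 14% in these data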;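 further: 0% = DMSO wells and 100% = wells with reference MMP-13 inhibitor after basal subtraction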
SF-1 act – activates the human nuclear receptor SF-1; activation, % at 10 µM; hit rate 1.9% among 65,000; Q13285; AID 522; CHO-K1 Gal4-SF-1 LBD luciferase reporter; % increase over DMSO SF-1-specific signal;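 active means activation above the mean activation of all tested compounds plus 3 SD, cut at about 50% in these data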
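Test system: CHO-K1 cells with Gal4–hSF-1 LBD chimera plus Gal4-driven luciferase; Input: 4,000 cells/well; Compound: 10 µM only; Times: 20 h compound treatment, 37 °C; Measured by: steady-glow luciferase luminescence, read after 15 min reagent incubation; Measure: percent activation versus DMSO; Control set: DMSO and mock-transfected background; Replicates: one test per compound.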
Ec RNAP inh – Escherichia coli RNA polymerase inhibition. hit rate 0.2% among 62,000. AID 559. E. coli RNA polymerase, fluorescence transcription assay. inhibition, %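 (tested at 10 µM)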; in the data active means inhibition above about 20%;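 further: 0% = enzyme without compound and 100% = no enzyme blank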
AP complement – orthogonal test for alternative complement pathway inhibitors; Human serum alternative complement pathway, LPS-coated ELISA, C3 deposition; tested in compound mixtures; inhibition, % at 5 µM; hit rate 0.08% among 62,000; AID 1235;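 active means inhibition above 30% in each of the two pooled mixtures holding the compound, so the lower value exceeds 30%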;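 further: 0% = serum in Mg-EGTA without compound and 100% = EDTA serum blank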
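Medium: diluted human serum in Mg2+-EGTA GVB++. Assay system: human serum complement alternative pathway, C3 deposition onto LPS. Also added: Plate-bound LPS. Technique: Anti-C3 ELISA, OD 450 nm. Measure: percent inhibition. Incubation: 1 h at 37 °C. Dosing: 5 µM each compound, pools of ten, 50 µM per pool.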
HePTP inhibitor – human HePTP phosphatase inhibition | recombinant HePTP phosphatase activity, OD absorbance | inhibition, % at 20 µM | hit rate 0.64% among 110,000; in the data active means inhibition above about 50%;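 further: plate controls were vehicle for no effect and reference inhibitor for full effect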
Target sequence (P35236 whole entry, looked up): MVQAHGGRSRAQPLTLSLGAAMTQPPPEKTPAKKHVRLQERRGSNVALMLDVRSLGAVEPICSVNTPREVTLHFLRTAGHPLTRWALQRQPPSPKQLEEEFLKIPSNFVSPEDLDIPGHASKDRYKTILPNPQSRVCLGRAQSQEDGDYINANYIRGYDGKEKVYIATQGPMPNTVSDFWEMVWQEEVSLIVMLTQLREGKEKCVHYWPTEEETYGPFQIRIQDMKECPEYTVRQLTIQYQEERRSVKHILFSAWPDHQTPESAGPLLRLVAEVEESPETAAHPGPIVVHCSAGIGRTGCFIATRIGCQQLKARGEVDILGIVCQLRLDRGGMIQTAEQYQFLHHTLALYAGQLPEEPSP
An asterisk follows results filed as active; i = inactive; / = no result shown.

SMILES	RORa activator	MMP13 inh	SF-1 act	Ec RNAP inh	AP complement	HePTP inhibitor
CCOc1ccc(-c2cc(C)n3nc(C(N)=O)cc3n2)cc1	/	/	/	/	/	18
Clc1ccc2nc(CSc3nc4ccccc4o3)cn2c1	13	-16	50*	/	/	-5
Cc1cccc(N/C=C/C(=O)c2ccc(Br)cc2)n1	/	/	/	/	/	-12
COC(=O)c1ccc(C=NN2CCN(Cc3ccccc3)CC2)cc1	/	/	/	/	/	4
O=C(Nc1nccs1)c1ccc(COc2ccc(Cl)cc2)o1	5	-4	29	-1	9	14
CCOc1ccccc1Oc1coc2cc(O)ccc2c1=O	18	-28	17	5	7	-3
CC(=O)c1cccc(NC(=O)Oc2ccccc2)c1	4	1	-1	7	13	2
CCN(CC)c1ccc(C(=O)n2cnc3ccccc32)cc1	39	0	64*	4	8	6
CCOc1ccc(N2C(=O)NC(=O)/C(=C\c3ccc(Br)o3)C2=O)cc1	/	/	/	/	/	93*
O=C(c1ccc(I)cc1)N1CCOCC1	/	/	/	/	/	2
COc1ccc(CNc2ccc(C(=O)O)cc2)cc1	13	-3	78*	1	4	-6
COc1ccc(/C=N/OCC(=O)N=Nc2c(O)n(CN(C)C)c3ccc(Br)cc23)cc1	/	/	/	/	/	104*
CCOC(=O)N1CCN(C(=O)CCCOc2ccccc2)CC1	38	2	75*	9	-2	4
CC1(C)CC(=O)CC(C)(C)N1OC(=O)c1ccncc1	-8	3	5	3	1	-2
O=C(NC(=S)NNc1nc(-c2ccccc2)cs1)c1cc2ccccc2oc1=O	/	/	/	/	/	99*
Cc1ccc(CN2CCN(C3CCCCC3)CC2)cc1	/	/	/	/	/	-12
CCc1ccc(-c2ccc(C(=O)O)cc2)nc1	38	0	85*	6	-1	5
Cc1cnn(C(=S)NCc2ccc(Cl)cc2)c1	-11	9	-13	9	17	/
CSc1ccc(S(=O)(=O)N(CC(=O)Nc2cc(C)cc(C)c2)c2ccc(C)cc2)cc1	/	/	/	/	/	2
CCc1ccc(NC(=O)c2cnc3n(c2=O)CCS3)cc1	40	3	50*	7	27	7
O=C(c1ccc(N2CCN(C(=O)c3ccccc3Br)CC2)cc1)c1cccc(F)c1	/	/	/	/	/	102*
CCC1CCc2c(sc(NC(=O)Cc3ccccc3)c2C(=O)OC)C1 (configuration not stated)	/	/	/	/	/	0
Cc1ccc(NC(=O)c2cc(C)on2)cc1	30	9	60*	7	7	0
O=C(Nc1ncc(Cc2ccccc2)s1)C1CCCO1 (configuration not stated)	55*	0	37	-12	-13	-4
O=Cc1ccc(/C=C2/SC(=S)N(Cc3ccccc3)C2=O)cc1	/	/	/	/	/	6
SMILES	RORa activator	MMP13 inh	SF-1 act	Ec RNAP inh	AP complement	HePTP inhibitor
CC1=NN(c2ccccc2)C(=O)/C1=C\c1ccc(C)o1	/	/	/	/	/	-4
CCOCC(=O)Nc1nc2ccc(OC)cc2s1	33	-5	51*	-11	17	16
CC(=O)CC(=O)Nc1cc(C)ccc1C	/	/	/	/	/	-1
C/C(=N\N1CCN(Cc2cccc3ccccc23)CC1)c1cccs1	/	/	/	/	/	-2
O=C(Nc1nc(-c2ccc(-c3ccccc3)cc2)cs1)C1CC1	/	/	/	/	/	-5
O=c1oc2cc([N+](=O)[O-])ccc2nc1/C=C(\O)c1cccs1	/	/	/	/	/	76*
CCc1ccc(NC(=O)c2cc(C(C)C)on2)cc1	62*	1	11	11	11	6
O=C(COc1ccccc1[N+](=O)[O-])Nc1ccc(-c2nc3ncccc3o2)cc1	/	/	/	/	/	65*
O=C(NCc1cccnc1)c1ccc(-c2ccccc2)cc1	/	/	/	/	/	-1
CC(C)(CO)C(O)C(=O)NCc1ccc(C(=O)O)cc1 (configuration not stated)	/	/	/	/	/	-11
CC(=O)N1CCN(S(=O)(=O)c2ccc(C)cc2)C1C(C)C (configuration not stated)	0	0	-20	3	-1	7
Cn1c(SCC(=O)c2ccc3c(c2)OCO3)nnc1-c1ccccn1	-14	5	-2	2	-8	10
CCCOc1ccc(/C=C2\C(=O)N(c3cccc(C(=O)O)c3)N=C2C)cc1OC	/	/	/	/	/	6
CCC(=O)Nc1ccc(NC(=O)c2ccccn2)cn1	65*	3	39	7	2	5
Cc1cc(OCc2nc(-c3ccccc3)no2)cc(C)c1Cl	/	/	/	/	/	21
Cc1ccccc1N(C=O)C(=O)C1C(C)C2C=CC1C21CC1 (configuration not stated)	/	/	/	/	/	105*
COc1ccc(N2C(=O)/C(=C/c3cc([N+](=O)[O-])cc(OC)c3O)SC2=S)cc1	/	/	/	/	/	104*
Cc1sc(NC(=O)/C=C\C(=O)O)nc1-c1ccccc1	/	/	/	/	/	103*
CC1CCc2c(sc(NC(=O)CCC(=O)O)c2C(=O)Nc2ccc(Cl)cc2)C1 (configuration not stated)	/	/	/	/	/	22
O=C(O)/C=C/c1cccc(NS(=O)(=O)c2cccs2)c1	/	/	/	/	/	-5
CCn1c(-c2ccc(N)cc2)nc2ccccc21	50*	-123	37	5	12	4
Cc1c(NC(=O)c2ccc(Br)cc2)cccc1-c1nc2ncccc2o1	/	/	/	/	/	-1
COC(=O)c1ccc(/C(O)=C(\C#N)c2nc3ccccc3s2)cc1	19	2	84*	9	-6	-12
CCCCn1nnc(NC(=O)c2cc3ccccc3o2)n1	15	-2	31	-5	4	5
O=C(CCCc1cccs1)Nc1nc2c(s1)CCCC2	37	2	73*	9	10	8
SMILES	RORa activator	MMP13 inh	SF-1 act	Ec RNAP inh	AP complement	HePTP inhibitor
CCOC(=O)Cc1cc(=O)[nH]c(Nc2nc3ccccc3o2)n1	50*	1	11	-10	13	3
CCCC(=O)Nc1nc(-c2ccc3c(c2)OCCO3)cs1	63*	0	61*	7	24	4
c1ccc(Nc2nc(-c3cccnc3)cs2)nc1	52*	0	46	-4	25	10
O=C(NC(C(=O)NCc1ccccc1)C12CC3CC(CC(C3)C1)C2)c1ccc(F)cc1 (configuration not stated)	/	/	/	/	/	-14
O=C(Nc1nc(-c2nc3ccccc3s2)cs1)C1CC1	51*	-5	29	5	7	-5
O=C(NCc1ccccn1)Nc1cccc(Cl)c1	38	-2	63*	-2	-10	-3
Fc1ccccc1-c1nc(-c2ccc(Br)cc2)no1	/	/	/	/	/	-11
CCN(C)c1ccc(/C=N\n2nnnc2N)cc1	67*	-14	87*	8	7	3
COC(=O)c1ccc(NC(=O)Cn2nnc3ccccc32)cc1	42	2	76*	9	10	4
